Source: ChEMBL document CHEMBL4152266, “Insight into structural requirements for selective and/or dual CXCR3 and CXCR4 allosteric modulators” (Eur J Med Chem, 2018)
The source made the active and inactive calls. The calls are words filed in the database; no cut-off is given here.

What was measured:
[1] = biological target: T1, C-X-C chemokine receptor type 3 (Homo sapiens) (UniProt P49682); assay: Negative allosteric modulation of PK1-tagged CXCR3 (unknown origin) expressed in HEK293T cells co-expressing beta-arrestin/beta-Gal enzyme chimera assessed as inhibition of CXCL11-induced beta-arrestin recruitment at 10 uM after 4 hrs by chemiluminescence based beta-galactosidase reporter gene assay relative to control; assay type: functional, cell-based
T1 sequence (whole entry): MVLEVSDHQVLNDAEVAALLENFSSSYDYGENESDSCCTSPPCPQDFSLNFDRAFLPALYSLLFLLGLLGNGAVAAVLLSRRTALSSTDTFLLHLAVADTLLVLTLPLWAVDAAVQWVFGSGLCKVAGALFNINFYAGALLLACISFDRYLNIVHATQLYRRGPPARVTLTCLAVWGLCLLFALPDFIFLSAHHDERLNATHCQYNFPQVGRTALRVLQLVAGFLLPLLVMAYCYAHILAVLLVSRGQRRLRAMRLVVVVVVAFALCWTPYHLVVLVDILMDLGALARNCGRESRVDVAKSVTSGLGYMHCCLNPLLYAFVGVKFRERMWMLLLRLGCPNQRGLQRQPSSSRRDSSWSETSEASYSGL
How it was run: (§1)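 PathHunter β-arrestin 2 recruitment at CXCR3 by β-gal fragment complementation, chemiluminescent read-out, compounds at 10 µM. Inhibition mode is scaled between CXCL11 50 nM (100%) and (±)-NBI-74330 10 µM (full inhibition). Agonism tested without chemokine. Mean ± S.E.M., three experiments in triplicate.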

[2] = biological target: T1, C-X-C chemokine receptor type 3 (Homo sapiens); assay: Negative allosteric modulation of CXCR3 (unknown origin) expressed in HEK293T cells assessed as inhibition of CXCL11-induced reduction in forskolin-mediated cAMP accumulation at 10 uM after 20 mins by BRET assay relative to control; assay type: functional, cell-based
How it was run: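 CXCR3 antagonism in whole-cell BRET cAMP assay, compounds at 10 µM. NetBRET signal expressed as percent, scaled between CXCL11 50 nM (100%) and cRAMX3 10 µM (0%). Mean ± S.E.M. of three experiments in triplicate.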

[3] = biological target: T1, C-X-C chemokine receptor type 3 (Homo sapiens); assay: Negative allosteric modulation of CXCR3 in human PBMC assessed as inhibition of CXCL11-induced migration at 150 uM preincubated for 1 hr followed by CXCL11 addition measured after 3 hrs by flow cytometry based transwell assay relative to control; assay type: functional, cell-based
How it was run: (§2)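 Human PBMCs, CXCR3 expression confirmed by flow cytometry, pre-treated with compound (30 or 150 µM) then allowed to migrate toward CXCL11 in a transwell. Cells in the lower chamber counted by flow cytometry (60 s counts). Mean ± SD of four independent experiments; unpaired t test.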

[4] = biological target: T1, C-X-C chemokine receptor type 3 (Homo sapiens); assay: Negative allosteric modulation of CXCR3 (unknown origin) expressed in HEK293T cells assessed as inhibition of CXCL11-induced reduction in forskolin-mediated cAMP accumulation after 20 mins by BRET assay; assay type: functional, cell-based
How it was run: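 CXCR3 dose-response in BRET cAMP assay against CXCL11 at 50 nM, cRAMX3 as reference. Data fitted with a ternary complex allosteric model to give pKB and cooperativity α. Mean ± S.E.M., three experiments in triplicate.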

[5] = biological target: T1, C-X-C chemokine receptor type 3 (Homo sapiens); assay: Negative allosteric modulation of CXCR3 in human PBMC assessed as inhibition of CXCL11-induced migration at 30 uM preincubated for 1 hr followed by CXCL11 addition measured after 3 hrs by flow cytometry based transwell assay relative to control; assay type: functional, cell-based; how it was run: as §2
[6] = biological target: T1, C-X-C chemokine receptor type 3 (Homo sapiens); assay: Positive allosteric modulation of PK1-tagged CXCR3 (unknown origin) expressed in HEK293T cells co-expressing beta-arrestin/beta-Gal enzyme chimera assessed as increase in CXCL11-induced beta-arrestin recruitment at 10 uM after 4 hrs by chemiluminescence based beta-galactosidase reporter gene assay; assay type: functional, cell-based; how it was run: as §1
[7] = biological target: T2, C-X-C chemokine receptor type 4 (Homo sapiens, UniProt P61073); assay: Negative allosteric modulation of CXCR4 (unknown origin) expressed in HEK293T cells assessed as inhibition of CXCL12-induced reduction in forskolin-mediated cAMP accumulation after 20 mins by BRET assay; assay type: functional, cell-based
T2 sequence (P61073 whole entry): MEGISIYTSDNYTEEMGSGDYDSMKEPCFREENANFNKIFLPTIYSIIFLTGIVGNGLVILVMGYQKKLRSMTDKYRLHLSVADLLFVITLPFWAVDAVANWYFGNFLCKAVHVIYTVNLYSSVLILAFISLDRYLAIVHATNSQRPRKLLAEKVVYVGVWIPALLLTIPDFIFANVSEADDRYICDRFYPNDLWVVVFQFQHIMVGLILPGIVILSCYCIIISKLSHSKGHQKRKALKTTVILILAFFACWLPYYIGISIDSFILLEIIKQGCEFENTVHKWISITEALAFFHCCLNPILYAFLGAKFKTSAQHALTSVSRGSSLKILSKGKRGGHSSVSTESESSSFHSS
How it was run: (§3)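 Dose-response in CXCR4 BRET cAMP assay with CXCL12 at 20 nM, IT1t as reference. Analysis uses ternary complex allosteric model; where signal-to-noise was poor, nonlinear regression with Hill slope fixed at 1 gave approximate pEC50. Three experiments in triplicate.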

[8] = biological target: T2, C-X-C chemokine receptor type 4; assay: Agonist activity at CXCR4 (unknown origin) expressed in HEK293T cells assessed as inhibition of forskolin-mediated cAMP accumulation at 10 uM after 20 mins by BRET assay; assay type: functional, cell-based
How it was run: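 Agonism screen in BRET-based cAMP assay, compounds at 10 µM applied without chemokine. For CXCR4, CXCL12 at 20 nM serves as positive control. Mean of three experiments, each in triplicate.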

[9] = biological target: T1, C-X-C chemokine receptor type 3 (Homo sapiens); assay: Agonist activity at CXCR3 (unknown origin) expressed in HEK293T cells assessed as inhibition of forskolin-mediated cAMP accumulation at 10 uM after 20 mins by BRET assay; assay type: functional, cell-based
[10] = biological target: T1, C-X-C chemokine receptor type 3 (Homo sapiens); assay: Agonist activity at PK1-tagged CXCR3 (unknown origin) expressed in HEK293T cells co-expressing beta-arrestin/beta-Gal enzyme chimera assessed as beta-arrestin recruitment at 10 uM after 4 hrs by chemiluminescence based beta-galactosidase reporter gene assay; assay type: functional, cell-based; how it was run: as §1
[11] = biological target: T2, C-X-C chemokine receptor type 4; assay: Negative allosteric modulation of CXCR4 in human CD4+ T cells assessed as inhibition of CXCL12-induced migration at 150 uM preincubated for 1 hr followed by CXCL12 addition measured after 3 hrs by flow cytometry based transwell assay relative to control; assay type: functional, cell-based
How it was run: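 Isolated human CD4+ T cells, CXCR4 expression checked by flow cytometry, pre-treated with compound at 150 µM, then transwell migration toward CXCL12. Migrated cells in the lower chamber counted by flow cytometry over 60 s. Mean ± SD of four independent experiments; unpaired t test.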

[12] = biological target: T2, C-X-C chemokine receptor type 4; assay: Negative allosteric modulation of CXCR4 (unknown origin) expressed in HEK293T cells assessed as inhibition of CXCL12-induced reduction in forskolin-mediated cAMP accumulation at 10 uM after 20 mins by BRET assay relative to control; assay type: functional, cell-based
How it was run: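 CXCR4 antagonism in BRET cAMP assay, compounds at 10 µM. NetBRET expressed as percent, scaled between CXCL12 20 nM (100%) and IT1t 10 µM (0%). Mean ± S.E.M. of three experiments in triplicate.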

[13] = biological target: T2, C-X-C chemokine receptor type 4; assay: Negative allosteric modulation of CXCR4 (unknown origin) expressed in HEK293 cell membranes assessed as inhibition of CXCL12-induced [35S]GTPgammaS binding preincubated for 30 mins followed by [35S]GTPgammaS addition measured after 30 mins; assay type: functional
[14] = biological target: T1, C-X-C chemokine receptor type 3 (Homo sapiens); assay: Negative allosteric modulation of CXCR3 (unknown origin) expressed in HEK293 cell membranes assessed as inhibition of CXCL11-induced [35S]GTPgammaS binding preincubated for 30 mins followed by [35S]GTPgammaS addition measured after 30 mins; assay type: functional
[15] = biological target: T2, C-X-C chemokine receptor type 4; assay: Agonist activity at CXCR4 (unknown origin) expressed in HEK293T cells assessed as inhibition of forskolin-mediated cAMP accumulation after 20 mins by BRET assay; assay type: functional, cell-based; how it was run: as §3
[16] = biological target: T2, C-X-C chemokine receptor type 4; assay: Positive allosteric modulation of CXCR4 (unknown origin) expressed in HEK293T cells assessed as increase in CXCL12-induced reduction in forskolin-mediated cAMP accumulation at 10 uM after 20 mins by BRET assay relative to control; assay type: functional, cell-based; parameters: scale not given: the % may be the effect or the level left

For `O=C(c1ccc(-n2cccn2)nc1)N1CCN(Cc2ccc(Cl)cc2)CC1`, the inhibition [1] was “inactive”, the inhibition [2] was > 60% and the inhibition [3] was > 20%. The pKb [4] was 6.35 and the inhibition [5] was > 10%.

With `O=C(NCCCNc1ccc(Cl)cc1)c1ccc(-n2cccn2)nc1` the Activity [6] was “inactive”, the pKb [7] was 4.64 and the inhibition [8] was “Active”.

In the case of `O=C(c1ccc(-n2cccn2)nc1)N1CCC(N(Cc2ccccc2)Cc2ccccc2)CC1`, the inhibition [1] is reported as ≥ 20%, the inhibition [9] is reported as “inactive” and the Activity [10] is reported as “inactive”.

In the case of `COc1ccc(CN2CCN(C(=O)c3ccc(-n4cccn4)nc3)CC2)cc1`, the Activity [6] is reported as “inactive”, the inhibition [2] is reported as > 60% and the pKb [7] is reported as 6.09. For the same molecule, the inhibition [3] was > 20%, the inhibition [11] was > 80% and the pKb [4] was 6.15. For the same molecule, the inhibition [5] was > 10% and the inhibition [12] was > 50%.

In the case of `O=C(c1ccc(-n2cccn2)nc1)N1CCN(Cc2ccc(Cl)c(Cl)c2)CC1`, the Activity [6] is reported as “inactive”, the pKb [7] is reported as 6.5 and the inhibition [11] is reported as > 80%. For the same molecule, the inhibition [12] was > 50%.

With `COc1ccc(CN(Cc2ccccc2)C2CCN(C(=O)c3ccc(-n4cccn4)nc3)CC2)cc1` the inhibition [1] was ≥ 20%, the Activity [6] was “inactive” and the pKb [7] was 5.83. For the same molecule, the inhibition [9] was “inactive”, the Activity [10] was “inactive” and the inhibition [11] was 100%. The inhibition [12] was > 50%.

With `CCN(CCCNC(=O)c1ccc(-n2cccn2)nc1)c1ccccc1` the pKb [13] was 8.72, the inhibition [2] was “inactive” and the pKb [14] was 8.82. For the same molecule, the inhibition [12] was “inactive”.

`O=C(NC1CCN(Cc2ccc(Cl)cc2)CC1)c1ccc(-n2cccn2)nc1` was tested, and the Activity [6] was “inactive”, the inhibition [2] was > 50% and the pKb [7] was 5.6. For the same molecule, the inhibition [9] was “inactive”, the inhibition [8] was “Active” and the inhibition [3] was 80%. The Activity [10] was “inactive” and the inhibition [5] was 80%.

`O=C(NCCCNc1ccccc1)c1ccc(-n2cccn2)nc1` was tested, and the Activity [6] was “inactive”, the inhibition [8] was “Active” and the EC50 [15] was 9.55 µM.

Work on `CCOc1ccc(-n2c(C(C)N(Cc3cccnc3)C(=O)Cc3ccc(F)c(C(F)(F)F)c3)nc3ncccc3c2=O)cc1` (racemic) yielded an inhibition [1] of 100%.

With `O=C(c1ccc(-n2cccn2)nc1)N1CCC(N(Cc2ccccc2)Cc2ccc(F)c(F)c2)CC1` the inhibition [1] was ≥ 20%, the inhibition [9] was “inactive” and the Activity [10] was “inactive”.

For `O=C(c1ccc(-n2cccn2)nc1)N1CCC(N(Cc2ccccc2)Cc2ccc(Cl)c(Cl)c2)CC1`, the inhibition [2] was > 50%, the inhibition [9] was “inactive” and the inhibition [3] was > 20%. For the same molecule, the Activity [10] was “inactive” and the inhibition [5] was > 10%.

`O=C(c1ccc(-n2cccn2)nc1)N1CCC(NCc2ccccc2)CC1` was tested, and the Activity [6] was “inactive”, the inhibition [9] was “inactive” and the inhibition [8] was “Active”. The Activity [16] was “Active”, the Activity [10] was “inactive” and the EC50 [15] was 5.89 µM.

For `O=C(c1ccc(-n2cccn2)nc1)N1CCC(N(Cc2ccccc2)Cc2ccc(Cl)cc2)CC1`, the inhibition [1] was ≥ 20%, the inhibition [9] was “inactive” and the Activity [10] was “inactive”.

Molecule `CCOc1ccc(-n2c(C(C)N(CC3CCN(C)CC3)C(=O)Cc3ccc(F)c(C(F)(F)F)c3)nc3ncccc3c2=O)cc1` (stereo not given) has an inhibition [2] of 100% and a pKb [4] of 7.33.

`CC1(C)CN2C(CS/C(=N\C3CCCCC3)NC3CCCCC3)=CSC2=N1` was tested, and the pKb [7] was 8.54 and the Activity [16] was 100%.

`O=C(NC1CCN(Cc2ccc(F)c(F)c2)CC1)c1ccc(-n2cccn2)nc1` was tested, and the inhibition [2] was > 50%, the inhibition [9] was “inactive” and the inhibition [3] was > 20%. For the same molecule, the Activity [10] was “inactive” and the inhibition [5] was > 10%.

For `O=C(NCCCN(CCc1ccccc1)c1ccccc1)c1ccc(-n2cccn2)nc1`, the Activity [6] was “inactive”, the pKb [7] was 6.13 and the inhibition [11] was > 80%. The inhibition [12] was > 50%.

In the case of `O=C(NCCCN(Cc1ccccc1)c1ccccc1)c1ccc(-n2cccn2)nc1`, the Activity [6] is reported as “inactive”, the pKb [7] is reported as 6.04 and the inhibition [11] is reported as > 80%. For the same molecule, the inhibition [12] was > 50%.
